Where no end group is shown, it is not given here. [ ]: non-standard residue; d: D form. sY = N[C@@H](Cc1ccc(OS(=O)(=O)O)cc1)C(=O)O
Legend:
HIV-1 BaL = experiment: Acute HIV-1 infection assay in primary human CD4+ T cells; format: cell-based; details: dose-response; for inhibition of HIV-1 BaL infection: cell-free acute infection of primary human CD4+ T cells
Outline: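 Peptides were stocked at 10 mg/mL in NH4OH and stored frozen. Cell-free infection of primary human CD4+ T cells used CCR5-tropic HIV-1 BaL. Test peptides were titrated for dose-response, and non-sulfated homologous peptides and a scrambled sulfated control peptide were run in parallel. Cell viability was assessed in a separate assay.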

[1] = test system: binding of BG505 SOSIP.664 trimer to human CCR5; format: cell-based, HIV-1; details: Cf2Th/syn-CCR5 canine thymocytes, flow cytometry, dose-response
Outline: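 Cf2Th/syn-CCR5 cells were harvested at ~80% confluency with enzyme-free dissociation buffer. His-tagged BG505 SOSIP.664 trimer was preincubated with 2-domain sCD4 for 1 h at 4 °C, treated with test compound across a dose range, then bound to cells for 1 h at 4 °C. After washes, bound trimer was detected with PE anti-His antibody (1 h, 4 °C). Cells were fixed in 2% PFA and analysed by flow cytometry. Anti-CCR5 mAb 2D6 confirmed specificity.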

[2] = test system: panel of 12 HIV-1 strains; experiment: Infection of CD4+ T cells by a panel of 12 HIV-1 strains; format: cell-based; details: 50 μM
Outline: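 Cell-free infection of purified primary human CD4+ T cells, with each test compound at 50 μM. The panel had eight minimally passaged primary isolates (92US714, 92HT599, 07USLR, 07USPC, 07USSG, subtype B; 97ZA009, 98IN017, subtype C; 93BR019, subtype F) and four laboratory-expanded subtype B strains (BaL, JR-FL, ADA, IIIB). Both CCR5-tropic and CXCR4-using phenotypes were included.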

[3] = test system: sCD4:gp120 complex (gp120 BaL); experiment: NMR trNOESY interaction and competition with gp120/sCD4; format: binding, HIV-1; details: 2D NOESY, 0.8 mM peptide
Outline: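 The tyrosine-sulfated V2 peptide was 15N-labelled at Ala/Ile/Leu/Phe/Val, at 800 μM (0.8 mM). It was incubated 1 h on ice with 20 μM sCD4, 20 μM recombinant gp120 BaL, or both. Samples were exchanged into 20 mM sodium phosphate pH 6.8, 50 mM NaCl, 0.02% azide, 10% D2O. NOESY was run at 30 °C, 600 MHz, with mixing times 100/250/400 ms. For competition, 0.4 mM peptide was used with 0, 0.8 or 1.6 mM unlabelled sulfated CCR5 N-terminal peptide.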

[4] = test system: soluble, stabilized gp140 trimer (BG505-SOSIP.664); experiment: SPR of soluble gp140 trimer binding to immobilized V2 peptide; set-up: species or system HIV-1; details: SOSIP trimer 12.5-200 nM, absence of the CD4 mimic
Outline: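 The sulfated V2 test peptide was immobilized on a CM5 surface. Unliganded BG505 SOSIP.664 trimer (12.5–200 nM; produced in 293FS cells, lectin-affinity and size-exclusion purified) was injected for 2 min at 25 μL/min in HBS with 3 mM EDTA and 0.005% Tween-20, followed by 2 min dissociation. Regeneration used a brief 4.5 M MgCl2 pulse.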

[5] = test system: recombinant gp120 (strain BaL); experiment: SPR of monomeric gp120 binding to immobilized V2 peptide; set-up: species or system HIV-1; details: peptide immobilized on CM5, gp120 BaL pre-complexed with CD4-M48U
Outline: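 The sulfated V2 test peptide was immobilized on a CM5 chip. Recombinant monomeric gp120 BaL (25–400 nM) was preincubated with a 2-fold molar excess of CD4-M48U […]. It was injected for 2 min at 25 μL/min in HBS with 3 mM EDTA and 0.005% Tween-20, followed by 2 min dissociation. Surfaces were regenerated with 4.5 M MgCl2.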

DPVLEF[sY]KID[sY]IELAVQK [pSCR-Tys, reference compound]
inhibition of HIV-1 BaL infection (HIV-1 BaL): did not show significant inhibitory activity | inhibition of binding of sCD4-activated BG505 SOSIP.664 trimer to CCR5 [1]: limited effects

KKQKVHALF[sY]KLDIVPIK [pV2αΕ-Tys]
relative potency over the strain panel ([2]; compared to pV2α-Tys): generally lower potency compared to pV2α-Tys | number of resistant HIV-1 strains of 12 ([2]; purified CD4+ T cells): 3

KVQKE[sY]ALF[sY]ELDIVPID [pV2α-Tys]
inhibition of HIV-1 BaL infection (HIV-1 BaL): potently inhibited infection | trNOE signals (binding) with sCD4:gp120 complex ([3]; 20 μM sCD4:gp120, 30 °C): appearance of numerous NOE crosspeaks | trNOE signals (binding) with gp120 alone ([3]; gp120 alone): small number of weak trNOE crosspeaks | trNOE signals (binding) with sCD4 alone ([3]; sCD4 alone): no pV2α-Tys trNOEs signals were observed | inhibition of binding of sCD4-activated BG505 SOSIP.664 trimer to CCR5 [1]: reduced CCR5 binding of the trimer in a dose-dependent fashion | binding of soluble gp140 trimer to immobilized peptide [4]: unable to bind | ka [5]: 48300 M⁻¹ s⁻¹

MDYQVSSPI[sY]DIN[sY]YTSEPSQK [pCCR5-Tys, reference compound]
inhibition of HIV-1 BaL infection (HIV-1 BaL): dose-dependent HIV-1 inhibition | inhibition of binding of sCD4-activated BG505 SOSIP.664 trimer to CCR5 [1]: Dose-dependent inhibitory effect | activity against CCR5-tropic isolates ([2]; purified CD4+ T cells): restricted activity against CCR5-tropic isolates | activity against CXCR4-using (R5X4 and X4) isolates ([2]; purified CD4+ T cells): inactive

Tys173: pV2α version bearing a single sulfated tyrosine at position 173 (KVQKE[sY]ALFYELDIVPID)
inhibition of HIV-1 BaL infection (HIV-1 BaL): exhibited antiviral activity

Tys177: pV2α version bearing a single sulfated tyrosine at position 177 (KVQKEYALF[sY]ELDIVPID)
inhibition of HIV-1 BaL infection (HIV-1 BaL): exhibited antiviral activity | relative potency in inhibition of HIV-1 BaL infection (HIV-1 BaL; primary CD4+ T cells, singly vs doubly sulfated peptides): more potent than Tys173

Source: paper PMC5006643 (EBioMedicine, 2016)
